pKi: −log10 of the molar value.
Columns and labels:
Cavia porcellus = species on record: Cavia porcellus; assay: Selectivity ratio of Ki for Dunkin Hartley guinea pig brain sigma-2 receptor to Ki for Dunkin Hartley guinea pig brain sigma-1 receptor
[1] = molecular target: Sigma non-opioid intracellular receptor 1 (Cavia porcellus, UniProt Q60492); assay: Displacement of [3H]-(+)-pentazocine from sigma-1 receptor in Dunkin Hartley guinea pig brain membranes after 180 mins by liquid scintillation counting analysis; set-up: species or system Membrane
[2] = Displacement of [3H]-DTG from sigma-2 receptor in Dunkin Hartley guinea pig brain membrane after 120 mins by liquid scintillation counting analysis in presence of (+)-SKF10047; set-up: species or system Cavia porcellus
[3] = Acute toxicity in po dosed Kun Ming mouse after 24 hrs; type: organism-based; details: in vivo
Mus musculus [4] = assay: Antinociceptive activity in Kun Ming mouse pain model assessed as reduction in licking and biting time during phase-1 at 80 mg/kg, ip administered 15 mins prior to formalin challenge relative to vehicle-treated control; type: functional; details: route intraperitoneal
In short: (§1)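 Kun Ming mice (20 ± 2.0 g), 10–12 per group, given vehicle (30% PEG 400) or drug ip at 10 mL/kg 15 min before intraplantar formalin. Time spent licking or biting the injected paw scored at 0–5 min (phase I) and 15–45 min (phase II). Effect (%) = (LTV − LTD)/LTV × 100.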

Mus musculus [5] = assay: Antinociceptive activity in Kun Ming mouse pain model assessed as reduction in licking and biting time during phase-2 at 80 mg/kg, ip administered 15 mins prior to formalin challenge relative to vehicle-treated control; type: functional; details: route intraperitoneal; in short: as §1

Sequence of Sigma non-opioid intracellular receptor 1 (Q60492 whole entry): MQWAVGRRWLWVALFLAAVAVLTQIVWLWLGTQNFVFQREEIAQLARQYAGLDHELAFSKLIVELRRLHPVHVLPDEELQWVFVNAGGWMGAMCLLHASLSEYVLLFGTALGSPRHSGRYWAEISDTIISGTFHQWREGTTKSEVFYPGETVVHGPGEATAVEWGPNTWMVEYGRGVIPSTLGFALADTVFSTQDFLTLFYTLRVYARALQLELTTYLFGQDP

Row | Ratio Ki (Cavia porcellus) | pKi [1] | pKi [2] | SMILES | LD50 at 24 h [3] [mg/kg] | Time (Mus musculus [4]) [s] | Time (Mus musculus [5]) [s]
1 | 28 | 7.33 | 5.88 | CCN(CC)CCCOc1cc(C)nc(-c2ccccc2)n1 |  |  | 
2 |  | 6.60 | < 5.70 | c1ccc(-c2nc(OCCCN3CCCCC3)cc(C3CC3)n2)cc1 |  |  | 
3 |  | 6.02 | < 5.70 | c1ccc(-c2cc(OCCCN3CCCCC3)nc(-c3ccccc3)n2)cc1 |  |  | 
4 | 340 | 8.45 | 5.92 | Cc1nc(-c2ccccc2)nc(OCCCN2CCCC2)c1F |  |  | 
5 | 89.1 | 7.93 | 5.98 | Cc1cc(OCCCN2CCCCC2)nc(-c2ccccc2)n1 |  |  | 
6 |  | < 5.70 | < 5.70 | Cc1cc(OCCCN2CCN(c3ccccc3)CC2)nc(-c2ccccc2)n1 |  |  | 
7 | 18.4 | 7.23 | 5.97 | Cc1nc(C)c(Cl)c(OCCCN2CCCCC2)n1 |  |  | 
8 | 3.8 | 6.34 | 5.75 | Cc1cc(OCCCN2CCC(O)CC2)nc(-c2ccccc2)n1 |  |  | 
9 | 5 | 6.66 | 5.96 | CC(C)c1cc(OCCCN2CCCC2)nc(-c2ccccc2)n1 |  |  | 
10 | 38.5 | 7.51 | 5.93 | CCN1CCN(CCCOc2cc(C)nc(-c3ccccc3)n2)CC1 |  |  | 
11 |  | 6.56 | < 5.70 | c1ccc(-c2nc(OCCCN3CCCC3)cc(C3CC3)n2)cc1 |  |  | 
12 | 46.2 | 7.71 | 6.05 | COc1cc(OCCCN2CCCCC2)nc(-c2ccccc2)n1 |  |  | 
13 | 48 | 7.56 | 5.88 | FC(F)(F)c1cc(OCCCN2CCCC2)nc(-c2ccccc2)n1 |  |  | 
14 |  | < 5.70 | < 5.70 | Cc1cc(OCCN2CCOCC2)nc(-c2ccccc2)n1 |  |  | 
15 | 84.7 | 7.78 | 5.85 | Cc1cc(OCCCN2CCC(C)CC2)nc(-c2ccccc2)n1 |  |  | 
16 |  | 6.13 | < 5.70 | c1ccc(-c2cc(OCCCN3CCCC3)nc(-c3ccccc3)n2)cc1 |  |  | 
17 | 26.1 | 7.44 | 6.02 | Cc1cc(OCCCN2CCOCC2)nc(-c2ccccc2)n1 |  |  | 
18 |  | 6.41 | < 5.70 | Cc1cc(OCCCCCN2CCOCC2)nc(-c2ccccc2)n1 |  |  | 
19 | 12.5 | 6.94 | 5.84 | Cc1cc(OC/C=C/CN2CCOCC2)nc(-c2ccccc2)n1 |  |  | 
20 | 9.7 | 6.73 | 5.74 | CC(C)c1cc(OCCCN2CCCCC2)nc(-c2ccccc2)n1 |  |  | 
21 | 69.2 | 7.73 | 5.89 | Cc1cc(OCCCN2CCCN(C)CC2)nc(-c2ccccc2)n1 |  |  | 
22 |  | 7.05 | < 5.70 | Cc1nc(-c2ccc(Cl)c(Cl)c2)nc(OCCCN2CCCCC2)c1Cl |  |  | 
23 | 48 | 7.56 | 5.88 | FC(F)(F)c1cc(OCCCN2CCCCC2)nc(-c2ccccc2)n1 |  |  | 
24 | 128 | 8.02 | 5.91 | Cc1nc(-c2ccccc2)nc(OCCCN2CCCCC2)c1C |  |  | 
25 | 4.6 | 6.37 | 5.72 | Cc1cc(OCCOCCN2CCOCC2)nc(-c2ccccc2)n1 |  |  | 

Row | Ratio Ki (Cavia porcellus) | pKi [1] | pKi [2] | SMILES | LD50 at 24 h [3] [mg/kg] | Time (Mus musculus [4]) [s] | Time (Mus musculus [5]) [s]
26 | 5.9 | 6.73 | 5.96 | Cc1ncnc(OCCCN2CCCCC2)c1Cl |  |  | 
27 | 55 | 7.52 | 5.78 | Cc1cc(OCCCN2CC(C)CC(C)C2)nc(-c2ccccc2)n1 (centres undefined) |  |  | 
28 |  | 6.99 | < 5.70 | Cc1nc(-c2ccc3ccccc3c2)nc(OCCCN2CCCCC2)c1Cl |  |  | 
29 |  | < 5.70 | < 5.70 | Cc1cc(OCCCN2CCN(C(=O)OC(C)(C)C)CC2)nc(-c2ccccc2)n1 |  |  | 
30 | 55.6 | 7.69 | 5.94 | CCc1cc(OCCCN2CCCCC2)nc(-c2ccccc2)n1 |  |  | 
31 |  |  |  | Cc1cc(OCCN2CCOCC2)nn1-c1ccc2ccccc2c1 |  | 10.65 | 33.16
32 | 63.8 | 7.65 | 5.84 | CCc1cc(OCCCN2CCCC2)nc(-c2ccccc2)n1 |  |  | 
33 | 33.6 | 7.40 | 5.88 | Cc1nc(C2CC2)nc(OCCCN2CCCCC2)c1Cl |  |  | 
34 |  | 7.08 | < 5.70 | Cc1cc(OCCCN(C)C)nc(-c2ccccc2)n1 |  |  | 
35 | 92.1 | 7.87 | 5.90 | Cc1cc(OCCCN2CCCC2)nc(-c2ccccc2)n1 |  |  | 
36 | 3.4 | 6.31 | 5.78 | Cc1cc(OCC(O)CN2CCOCC2)nc(-c2ccccc2)n1 (centres undefined) |  |  | 
37 | 35.8 | 7.41 | 5.86 | CCCc1cc(OCCCN2CCCC2)nc(-c2ccccc2)n1 |  |  | 
38 |  | < 5.70 | < 5.70 | Cc1cc(OCCCCCCN2CCOCC2)nc(-c2ccccc2)n1 |  |  | 
39 | 27.5 | 7.41 | 5.97 | CCCN(CCC)CCCOc1cc(C)nc(-c2ccccc2)n1 |  |  | 
40 | 4.7 | 6.50 | 5.83 | Cc1cc(OCCCN2CCC(=O)CC2)nc(-c2ccccc2)n1 |  |  | 
41 |  | 6.42 | < 5.70 | Cc1cc(OCCCN2C(C)(C)CCCC2(C)C)nc(-c2ccccc2)n1 |  |  | 
42 |  | 9.01 | 6.03 | Cc1nc(-c2ccc(F)c(F)c2)nc(OCCCN2CCCCC2)c1Cl |  |  | 
43 | 46.2 | 7.71 | 6.05 | COc1cc(OCCCN2CCCC2)nc(-c2ccccc2)n1 |  |  | 
44 | 363 | 8.43 | 5.87 | Cc1nc(-c2ccccc2)nc(OCCCN2CCCCC2)c1F |  |  | 
45 | 11.2 | 7.02 | 5.97 | Cc1cc(OCCCCN2CCOCC2)nc(-c2ccccc2)n1 |  |  | 
46 | 41.7 | 7.46 | 5.84 | CCCc1cc(OCCCN2CCCCC2)nc(-c2ccccc2)n1 |  |  | 
47 | 8 | 6.82 | 5.92 | Cc1cc(OCCCN2CCNCC2)nc(-c2ccccc2)n1 |  |  | 
48 | 112 | 7.94 | 5.89 | Cc1nc(-c2ccccc2)nc(OCCCN2CCCC2)c1C |  |  | 
49 | 332 |  | 5.89 | COc1ccc(-c2nc(C)c(Cl)c(OCCCN3CCCCC3)n2)cc1 |  |  | 
50 | 58.3 | 7.64 | 5.88 | Cc1cc(OCCCN2CCN(C)CC2)nc(-c2ccccc2)n1 |  |  | 

Row | SMILES | Ratio Ki (Cavia porcellus) | pKi [1] | pKi [2] | LD50 at 24 h [3] [mg/kg] | Time (Mus musculus [4]) [s] | Time (Mus musculus [5]) [s]
51 | Cc1nc(-c2ccc(F)cc2)nc(OCCCN2CCCCC2)c1Cl |  | 8.94 | 5.88 | 884 |  | 
52 | Cc1nc(-c2ccccc2)nc(OCCCN2CCCC2)c1Cl |  | 8.40 | 5.77 | > 2000 |  | 
53 | Cc1nc(-c2ccccc2)nc(OCCCN2CCCCC2)c1Cl |  | 8.63 | 5.78 | 440 |  | 
54 | Cc1nc(-c2ccc(C(F)(F)F)cc2)nc(OCCCN2CCCCC2)c1Cl |  | 8.35 | 5.75 | 377 |  | 
55 | Cc1ccc(-c2nc(C)c(Cl)c(OCCCN3CCCCC3)n2)cc1 |  | 8.71 | 5.81 | 1680 |  | 

From ChEMBL document CHEMBL3351343, “Synthesis and biological evaluation of novel sigma-1 receptor antagonists based on pyrimidine scaffold as agents for treating neuropathic pain” (J Med Chem, 2014)
